Results published in ChEMBL document CHEMBL1142894, “Preparation of 5-aryl-3-alkylthio-l,2,4-triazoles and corresponding sulfones with antiinflammatory-analgesic activity” (Bioorg Med Chem, 2007).
Activity calls are given as the source filed them. No cut-off for these calls is given here.

Columns and labels:
Mus musculus [1] = assay: Antiinflammatory activity against carrageenan-induced paw edema in Swiss albino mouse assessed as swelling thickness at 100 mg/kg, po after 90 mins; type: functional
Summary of the method: (§1)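 Oral dosing in 0.5% CMC; vehicle to controls. Then carrageenan (0.5 mg/25 ll, freshly suspended in 154 mM saline) injected into the right hind paw subplantar tissue; saline into the left paw. Right-left footpad thickness difference measured by dial gauge calliper every 90 min over 6 h. Inhibition % is relative to vehicle control. n = 6; mean ± SEM.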

Mus musculus [2] = assay: Antiinflammatory activity against carrageenan-induced paw edema in Swiss albino mouse assessed as swelling thickness at 100 mg/kg, po after 180 mins; type: functional; summary of the method: as §1
Mus musculus [3] = assay: Antiinflammatory activity against carrageenan-induced paw edema in Swiss albino mouse assessed as swelling thickness at 100 mg/kg, po after 270 mins; type: functional; summary of the method: as §1
Mus musculus [4] = assay: Antiinflammatory activity against carrageenan-induced paw edema in Swiss albino mouse assessed as swelling thickness at 100 mg/kg, po after 360 mins; type: functional; summary of the method: as §1
Mus musculus [5] = assay: Inhibition of carrageenan-induced paw edema in Swiss albino mouse at 100 mg/kg, po after 90 mins relative to control; type: functional; conditions: 1.5 h; summary of the method: as §1
Mus musculus [6] = assay: Inhibition of carrageenan-induced paw edema in Swiss albino mouse at 100 mg/kg, po after 180 mins relative to control; type: functional; conditions: 3 h; summary of the method: as §1
Mus musculus [7] = assay: Inhibition of carrageenan-induced paw edema in Swiss albino mouse at 100 mg/kg, po after 270 mins relative to control; type: functional; conditions: 4.5 h; summary of the method: as §1
Mus musculus [8] = assay: Inhibition of carrageenan-induced paw edema in Swiss albino mouse at 100 mg/kg, po after 360 mins relative to control; type: functional; conditions: 6 h; summary of the method: as §1
Mus musculus [9] = assay: Antiinflammatory activity in Swiss albino mouse assessed as inhibition of carrageenan-induced paw edema at 50 mg/kg, po; type: functional
Mus musculus [10] = assay: Analgesic activity against p-benzoquinone-induced abdominal constriction in Swiss albino mouse assessed as number of writhings at 25 mg/kg, po; type: functional, Abdomen
Summary of the method: (§2)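 Test samples given orally in 0.5% CMC; vehicle to controls. 60 min later, 2.5% (v/v) p-benzoquinone in distilled water, 0.1 ml/10 g, given i.p. Mice housed singly; writhes counted for 15 min starting 5 min after injection. Activity is % change from vehicle controls. n = 6; mean ± SEM.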

Mus musculus [11] = assay: Analgesic activity against p-benzoquinone-induced abdominal constriction in Swiss albino mouse assessed as number of writhings at 50 mg/kg, po; type: functional, Abdomen; summary of the method: as §2
Mus musculus [12] = assay: Analgesic activity against p-benzoquinone-induced abdominal constriction in Swiss albino mouse assessed as number of writhings at 100 mg/kg, po; type: functional, Abdomen; summary of the method: as §2
Mus musculus [13] = assay: Analgesic activity against p-benzoquinone-induced abdominal constriction in Swiss albino mouse assessed as number of writhings at 200 mg/kg, po; type: functional, Abdomen; summary of the method: as §2
Mus musculus [14] = assay: Inhibition of p-benzoquinone-induced writhing in Swiss albino mouse at 25 mg/kg, po relative to control; type: functional
Summary of the method: (§3)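 Mice, n = 6 per group, dosed orally with a suspension in 0.5% sodium CMC. 60 min later, 0.1 ml/10 g of 2.5% […] p-benzoquinone in distilled water given ip. Abdominal writhes counted per animal for 15 min, starting 5 min after injection. Expressed as % change in mean writhing count versus vehicle controls.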

Mus musculus [15] = assay: Inhibition of p-benzoquinone-induced writhing in Swiss albino mouse at 50 mg/kg, po relative to control; type: functional; summary of the method: as §3
Mus musculus [16] = assay: Inhibition of p-benzoquinone-induced writhing in Swiss albino mouse at 100 mg/kg, po relative to control; type: functional; summary of the method: as §3
Mus musculus [17] = assay: Inhibition of p-benzoquinone-induced writhing in Swiss albino mouse at 200 mg/kg, po relative to control; type: functional; summary of the method: as §3
Mus musculus [18] = assay: Gastric-ulcerogenic effect in Swiss albino mouse assessed as lesions at 25 mg/kg, po; type: functional, organism-based; parameters: dose 25 mg/kg
Summary of the method: (§4)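 Mice killed under deep ether anesthesia 3 h after the writhing test; the oral dose in 0.5% CMC was the one used in that test. Stomachs removed, opened along the great curvature and examined under a dissecting microscope for lesions or bleeding. Reported as ratio of ulceration; n = 6.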

Mus musculus [19] = assay: Gastric-ulcerogenic effect in Swiss albino mouse assessed as lesions at 50 mg/kg, po; type: functional, organism-based; parameters: dose 50 mg/kg; summary of the method: as §4
Mus musculus [20] = assay: Gastric-ulcerogenic effect in Swiss albino mouse assessed as lesions at 100 mg/kg, po; type: functional, organism-based; parameters: dose 100 mg/kg; summary of the method: as §4
Mus musculus [21] = assay: Antiinflammatory activity against carrageenan-induced paw edema in Swiss albino mouse assessed as swelling thickness at 25 mg/kg, po after 90 mins; type: functional; summary of the method: as §1
Mus musculus [22] = assay: Antiinflammatory activity against carrageenan-induced paw edema in Swiss albino mouse assessed as swelling thickness at 25 mg/kg, po after 180 mins; type: functional; summary of the method: as §1
Mus musculus [23] = assay: Antiinflammatory activity against carrageenan-induced paw edema in Swiss albino mouse assessed as swelling thickness at 25 mg/kg, po after 270 mins; type: functional; summary of the method: as §1
Mus musculus [24] = assay: Antiinflammatory activity against carrageenan-induced paw edema in Swiss albino mouse assessed as swelling thickness at 25 mg/kg, po after 360 mins; type: functional; summary of the method: as §1

CCS(=O)(=O)c1nc(-c2ccccc2Cl)n[nH]1
Activity (Mus musculus [1]): 29.8 10^-2mm
Activity (Mus musculus [2]): 33.8 10^-2mm
Activity (Mus musculus [3]): 35 10^-2mm
Activity (Mus musculus [4]): 38.5 10^-2mm
inhibition in vivo at 100 mg/kg (Mus musculus [5]): 33.4%
inhibition in vivo at 100 mg/kg (Mus musculus [6]): 34.4%
inhibition in vivo at 100 mg/kg (Mus musculus [7]): 40.5%
inhibition in vivo at 100 mg/kg (Mus musculus [8]): 44%
inhibition in vivo at 50 mg/kg (Mus musculus [9]): 37.9%
Activity (Mus musculus [10]): 38.2
Activity (Mus musculus [11]): 23.4
Activity (Mus musculus [12]): 23.4
Activity (Mus musculus [13]): 45.9
inhibition in vivo at 25 mg/kg (Mus musculus [14]): 25.7%
inhibition in vivo at 50 mg/kg (Mus musculus [15]): 54.5%
inhibition in vivo at 100 mg/kg (Mus musculus [16]): 50.5%
inhibition in vivo at 200 mg/kg (Mus musculus [17]): 10.7%
Activity (Mus musculus [18]): Active
Activity (Mus musculus [19]): Active
Activity (Mus musculus [20]): Active
Activity (Mus musculus [21]): 47.2 10^-2mm
Activity (Mus musculus [22]): 54.4 10^-2mm
Activity (Mus musculus [23]): 59.1 10^-2mm
Activity (Mus musculus [24]): 61.5 10^-2mm
